Data published in ChEMBL document CHEMBL1125245, “Quinolone antibacterials: preparation and activity of bridged bicyclic analogues of the C7-piperazine” (J Med Chem, 1991).

system: not listed separately; assay: Compound evaluated in vitro against five gram-negative bacterial strains and geometric means of the minimum inhibitory concentrations (MIC) reported.; format: functional; design: unit not given here; details: not given
Summary of the method: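 Geometric mean MIC across five Gram-negative strains (E. coli H560, E. coli Vogel, Enterobacter cloacae MA 2646, Klebsiella pneumoniae MGH-2, Proteus rettgeri M1771). Mean taken as antilog of the averaged log MIC values.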

SMILES	MIC
O=C(O)c1cn(C2CC2)c2cc(N3CC4CCCC3CN4)c(F)cc2c1=O (configuration not stated)	0.08
CCN[C@@H]1C[C@H]2CC[C@@H](C1)N2c1cc2c(cc1F)c(=O)c(C(=O)O)cn2C1CC1	0.8
Cl.N[C@@H]1C[C@H]2CC[C@@H](C1)N2c1nc2c(cc1F)c(=O)c(C(=O)O)cn2C1CC1	0.25
O=C(O)c1cn(C2CC2)c2nc(N3C[C@H]4CC3CN4)c(F)cc2c1=O	0.08
O=C(O)c1cn(C2CC2)c2c(F)c(N3CC4CCC3CN4)c(F)cc2c1=O (configuration not stated)	0.09
O=C(O)c1cn(C2CC2)c2nc(N3CCN4CCC3C4)c(F)cc2c1=O (configuration not stated)	0.11
O=C(O)c1cn(C2CC2)c2nc(N3CCNCC3)c(F)cc2c1=O	0.06
Br.O=C(O)c1cn(C2CC2)c2cc(N3C[C@@H]4CC3CN4)c(F)cc2c1=O	0.04
Cl.N[C@@H]1C[C@H]2CC[C@@H](C1)N2c1c(F)cc2c(=O)c(C(=O)O)cn(C3CC3)c2c1F	0.26
O=C(O)c1cn(C2CC2)c2c(F)c(N3CC4CCCC3CN4)c(F)cc2c1=O (configuration not stated)	0.15

system: Escherichia coli; assay: In vivo protection against gram-negative Escherichia coli vogel in mouse after oral administration.; details: read-out: PD50

SMILES	ED50 [mg/kg]
O=C(O)c1cn(C2CC2)c2cc(N3CC4CCCC3CN4)c(F)cc2c1=O (configuration not stated)	5.7
CCN[C@@H]1C[C@H]2CC[C@@H](C1)N2c1cc2c(cc1F)c(=O)c(C(=O)O)cn2C1CC1	5.7
Cl.N[C@@H]1C[C@H]2CC[C@@H](C1)N2c1nc2c(cc1F)c(=O)c(C(=O)O)cn2C1CC1	2.1
O=C(O)c1cn(C2CC2)c2nc(N3C[C@H]4CC3CN4)c(F)cc2c1=O	53
O=C(O)c1cn(C2CC2)c2c(F)c(N3CC4CCC3CN4)c(F)cc2c1=O (configuration not stated)	2.9
O=C(O)c1cn(C2CC2)c2nc(N3CCN4CCC3C4)c(F)cc2c1=O (configuration not stated)	0.5
O=C(O)c1cn(C2CC2)c2nc(N3CCNCC3)c(F)cc2c1=O	0.7
Br.O=C(O)c1cn(C2CC2)c2cc(N3C[C@@H]4CC3CN4)c(F)cc2c1=O	1.9
Cl.N[C@@H]1C[C@H]2CC[C@@H](C1)N2c1c(F)cc2c(=O)c(C(=O)O)cn(C3CC3)c2c1F	21
O=C(O)c1cn(C2CC2)c2c(F)c(N3CC4CCCC3CN4)c(F)cc2c1=O (configuration not stated)	2.9

biological target: DNA gyrase (Escherichia coli, UniProt P0AES4+P0AES6); assay: Compound evaluated in vitro for the ability to inhibit gyrase.; format: protein-complex assay; details: read-out: I50 (converted)
Summary of the method: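 DNA gyrase isolated from Escherichia coli H560 cells; inhibition given as I50.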

SMILES	IC50 [µM]
O=C(O)c1cn(C2CC2)c2cc(N3CC4CCCC3CN4)c(F)cc2c1=O (configuration not stated)	4.85
CCN[C@@H]1C[C@H]2CC[C@@H](C1)N2c1cc2c(cc1F)c(=O)c(C(=O)O)cn2C1CC1	15.8
Cl.N[C@@H]1C[C@H]2CC[C@@H](C1)N2c1nc2c(cc1F)c(=O)c(C(=O)O)cn2C1CC1	42.8
O=C(O)c1cn(C2CC2)c2nc(N3C[C@H]4CC3CN4)c(F)cc2c1=O	18.3
O=C(O)c1cn(C2CC2)c2c(F)c(N3CC4CCC3CN4)c(F)cc2c1=O (configuration not stated)	16.8
O=C(O)c1cn(C2CC2)c2nc(N3CCN4CCC3C4)c(F)cc2c1=O (configuration not stated)	38.5
O=C(O)c1cn(C2CC2)c2nc(N3CCNCC3)c(F)cc2c1=O	150
Br.O=C(O)c1cn(C2CC2)c2cc(N3C[C@@H]4CC3CN4)c(F)cc2c1=O	4.48
Cl.N[C@@H]1C[C@H]2CC[C@@H](C1)N2c1c(F)cc2c(=O)c(C(=O)O)cn(C3CC3)c2c1F	8.92
O=C(O)c1cn(C2CC2)c2c(F)c(N3CC4CCCC3CN4)c(F)cc2c1=O (configuration not stated)	7.45

system: Streptococcus pneumoniae; assay: In vivo protection against gram-positive Streptococcus pneumonia (SV-1) in mouse after oral administration.; format: functional; details: read-out: PD50

SMILES	ED50 [mg/kg]
O=C(O)c1cn(C2CC2)c2cc(N3CC4CCCC3CN4)c(F)cc2c1=O (configuration not stated)	> 100
CCN[C@@H]1C[C@H]2CC[C@@H](C1)N2c1cc2c(cc1F)c(=O)c(C(=O)O)cn2C1CC1	35
Cl.N[C@@H]1C[C@H]2CC[C@@H](C1)N2c1nc2c(cc1F)c(=O)c(C(=O)O)cn2C1CC1	29
O=C(O)c1cn(C2CC2)c2nc(N3CCN4CCC3C4)c(F)cc2c1=O (configuration not stated)	32
Br.O=C(O)c1cn(C2CC2)c2cc(N3C[C@@H]4CC3CN4)c(F)cc2c1=O	> 100
O=C(O)c1cn(C2CC2)c2c(F)c(N3CC4CCCC3CN4)c(F)cc2c1=O (configuration not stated)	48.5

system: Streptococcus pneumoniae; assay: In vivo protection against gram-positive Streptococcus pneumonia (SV-1) in mouse after subcutaneous administration; format: functional; details: sc, read-out: PD50

SMILES	ED50 [mg/kg]
O=C(O)c1cn(C2CC2)c2cc(N3CC4CCCC3CN4)c(F)cc2c1=O (configuration not stated)	6.6
CCN[C@@H]1C[C@H]2CC[C@@H](C1)N2c1cc2c(cc1F)c(=O)c(C(=O)O)cn2C1CC1	23
Cl.N[C@@H]1C[C@H]2CC[C@@H](C1)N2c1nc2c(cc1F)c(=O)c(C(=O)O)cn2C1CC1	21
O=C(O)c1cn(C2CC2)c2nc(N3CCN4CCC3C4)c(F)cc2c1=O (configuration not stated)	20
Br.O=C(O)c1cn(C2CC2)c2cc(N3C[C@@H]4CC3CN4)c(F)cc2c1=O	12.5
O=C(O)c1cn(C2CC2)c2c(F)c(N3CC4CCCC3CN4)c(F)cc2c1=O (configuration not stated)	11.9

system: not listed separately; assay: Compound evaluated in vitro against five gram-positive bacterial strains and geometric means of the minimum inhibitory concentrations (MIC) reported.; format: functional; design: unit not given here; details: not given
Summary of the method: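 Geometric mean MIC across five Gram-positive strains, taken as antilog of the averaged log MIC values.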

SMILES	MIC
O=C(O)c1cn(C2CC2)c2cc(N3CC4CCCC3CN4)c(F)cc2c1=O (configuration not stated)	0.06
CCN[C@@H]1C[C@H]2CC[C@@H](C1)N2c1cc2c(cc1F)c(=O)c(C(=O)O)cn2C1CC1	0.26
Cl.N[C@@H]1C[C@H]2CC[C@@H](C1)N2c1nc2c(cc1F)c(=O)c(C(=O)O)cn2C1CC1	0.46
O=C(O)c1cn(C2CC2)c2nc(N3C[C@H]4CC3CN4)c(F)cc2c1=O	0.46
O=C(O)c1cn(C2CC2)c2c(F)c(N3CC4CCC3CN4)c(F)cc2c1=O (configuration not stated)	0.3
O=C(O)c1cn(C2CC2)c2nc(N3CCN4CCC3C4)c(F)cc2c1=O (configuration not stated)	0.46
O=C(O)c1cn(C2CC2)c2nc(N3CCNCC3)c(F)cc2c1=O	1.21
Br.O=C(O)c1cn(C2CC2)c2cc(N3C[C@@H]4CC3CN4)c(F)cc2c1=O	0.3
Cl.N[C@@H]1C[C@H]2CC[C@@H](C1)N2c1c(F)cc2c(=O)c(C(=O)O)cn(C3CC3)c2c1F	0.11
O=C(O)c1cn(C2CC2)c2c(F)c(N3CC4CCCC3CN4)c(F)cc2c1=O (configuration not stated)	0.15

system: Escherichia coli; assay: In vivo protection against gram-negative Escherichia coli vogel in mouse after subcutaneous administration; details: sc, read-out: PD50

SMILES	ED50 [mg/kg]
O=C(O)c1cn(C2CC2)c2cc(N3CC4CCCC3CN4)c(F)cc2c1=O (configuration not stated)	1.6
CCN[C@@H]1C[C@H]2CC[C@@H](C1)N2c1cc2c(cc1F)c(=O)c(C(=O)O)cn2C1CC1	2.3
Cl.N[C@@H]1C[C@H]2CC[C@@H](C1)N2c1nc2c(cc1F)c(=O)c(C(=O)O)cn2C1CC1	1.1
O=C(O)c1cn(C2CC2)c2nc(N3C[C@H]4CC3CN4)c(F)cc2c1=O	37
O=C(O)c1cn(C2CC2)c2c(F)c(N3CC4CCC3CN4)c(F)cc2c1=O (configuration not stated)	1.3
O=C(O)c1cn(C2CC2)c2nc(N3CCN4CCC3C4)c(F)cc2c1=O (configuration not stated)	0.3
O=C(O)c1cn(C2CC2)c2nc(N3CCNCC3)c(F)cc2c1=O	0.4
Br.O=C(O)c1cn(C2CC2)c2cc(N3C[C@@H]4CC3CN4)c(F)cc2c1=O	0.2
Cl.N[C@@H]1C[C@H]2CC[C@@H](C1)N2c1c(F)cc2c(=O)c(C(=O)O)cn(C3CC3)c2c1F	4
O=C(O)c1cn(C2CC2)c2c(F)c(N3CC4CCCC3CN4)c(F)cc2c1=O (configuration not stated)	1.1
